RAM network inh – yeast RAM network inhibition; S. cerevisiae dse1pr::URA3 reporter, 5-FOA growth OD615, 2 d; analog-sensitive cbk1-as2 kinase mutant strain; inhibition, % at 50 µM; 1.8% of 190,000 active;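 active = inhibition above a set limit, 3 SD over mean compound inhibition, cut at about 8.4% in these data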;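 note: 0% = DMSO-only wells with no growth and 100% = 10 µM 1-NA-PP1 full growth; inhibition rescues growth on 5-FOA so higher OD means more RAM inhibition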
WT yeast gro inh – growth inhibition of WT yeast, mitochondrial fusion screen; mitochondrial fusion phenotypic screen, WT strain; inhibition, % at 10 µM; 2.1% of 190,000 active; in the data active = inhibition above about 58%; tested in S. cerevisiae
ABCB1 block – blocks JC-1 efflux by human ABCB1 transporter; CCRF-Adr cells, flow cytometry; 0.067% of 190,000 active; P08183; inhibition, % at 6.6 µM; in the data active = inhibition above about 40%;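 note: 0% = vehicle and 100% = reference inhibitor; higher value means more JC-1 retained so stronger ABCB1 efflux block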
ABCG2 block – inhibitors of human ABCG2 transporter, ABCB1 counter-screen | IgMXP3 cells, JC-1 efflux, flow cytometry | inhibition, % at 6.6 µM | Q9UNQ0 | 0.1% of 190,000 active;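 active = inhibition above 80%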;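 note: 0% = DMSO and 100% = nicardipine control wells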
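Assay system – ABCG2 IgMXP3 and barcoded ABCB1 CCRF-Adr cell mix · Input – 3 million cells/mL in well · Reagent – JC-1 fluorescent substrate · Compound – single test compound dose, 6.6 µM final · Timing – 10 min exposure at 25 °C with rotation, no wash · Detection – flow cytometry of retained JC-1 fluorescence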
L major viab – inhibitors of Leishmania major promastigote growth | Leishmania major promastigotes, resazurin fluorescence viability | inhibition, % at 10 µM | 9% of 200,000 active; in the data active = inhibition above about 50%;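 note: promastigotes grown with compound for 44 hours at 28 °C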
The depositor's hits bear a star; nt = not tested or not shown. This is a sample that favours compounds with a hit; in the whole collection about 12% have one here.

SMILES	RAM network inh	WT yeast gro inh	ABCB1 block	ABCG2 block	L major viab
CCOC(=O)C1CCN(Cc2ccc(O)c3ncccc23)CC1	-0.8	-8.3	0.2	0.7	95.3*
O=C(c1ccc(C(F)(F)F)cc1)C1CCCN(C(=O)CCN2CCCO2)C1 (configuration not stated)	0.8	-5.4	0.5	1.1	-7.3
COc1ccnc(N=CNOCc2ccc(F)cc2Cl)c1C#N	3.9	-2.0	0.2	3.2	7.6
Fc1ccc(Sc2cc(Cl)c(-c3ccccc3)nn2)cc1	3.9	21.6	3.3	14.3	14.4
CCOc1ccc(-n2nc3c(SCCN4CCCC4)nnc(C)c3c2C)cc1	-0.5	15.3	-0.7	0.6	9.4
CCNC(=O)NC(=O)COC(=O)CCCc1nc2ccccc2s1	4.5	0.8	1.4	10.3	-2.7
CC(=O)c1cccc(NC(=S)NC(=O)c2ccc(Cl)cc2)c1	3.7	-0.5	-1.5	-4.9	-5.9
O=C(Nc1ccc(F)cc1)c1ccccc1	-0.8	5.7	0.5	3.8	4.7
COc1ccc(-c2cc(CNS(=O)(=O)c3ccccc3)on2)cc1	0.4	7.4	0.3	0.7	-0.9
Cc1ccc(C(=O)N/C(=C\c2ccc(Cl)cc2)C(=O)NCCCN2CCOCC2)cc1	-1.3	-9.2	0.2	2.2	2.1
O=C(O)CN1C(=O)/C(=C/C=C/c2ccccc2)SC1=S	0.9	6.8	-0.2	-0.3	-10.6
COc1ccc(F)cc1C(=O)C1CCCN(Cc2c[nH]c3ccccc23)C1 (configuration not stated)	0.7	15.0	0.7	1.9	42.5
Cc1ccc(NC(=S)N(Cc2cccc(Br)c2)CC2CCC(C(=O)O)CC2)cc1 (configuration not stated)	7.7	6.0	0.1	0.2	-7.6
O=C(Nc1ccccc1)Nc1cc([N+](=O)[O-])ccc1F	0.7	5.6	0.6	11.1	4.5
Cc1ccc(C(C)C)c(OCC(=O)N2CCOCC2)c1	0.1	6.1	-0.4	0.3	-1.6
Cc1cccc(NC(=O)c2ccc(C3SCC(=O)N3CCc3ccccc3)cc2)c1 (configuration not stated)	7.3	25.9	1.1	7.0	96.3*
COc1ccc(/C=C\C(=O)NCc2ccc3[nH]c(C)cc3c2)cc1OC	10.5*	-1.9	0.3	12.2	6.6
S=c1[nH]c(-c2ccc(Br)cc2)cn1CCc1ccccc1	5.1	13.9	-0.1	4.9	-3.7
O=[N+]([O-])c1ccccc1/C=C/C=N/n1c(-c2ccccc2)n[nH]c1=S	1.8	61.1*	-0.8	-2.2	-5.4
O=C(Nc1ccc(Oc2cccc3ccccc23)cc1)c1ccco1	9.2*	79.4*	0.1	0.6	12.2
O=C(Nc1nc(-c2ccc(S(=O)(=O)N3CCOCC3)cc2)cs1)c1ccccc1	4.3	4.2	0.3	0.5	73.4*
O=C(N1CCN(c2ccccc2)CC1)C12CC3CC(CC(C3)C1)C2	1.4	11.6	0.6	1.0	95.2*
O=C(c1cc(-c2ccccc2)nc2ccccc12)N1CCc2ccccc2C1	4.5	71.1*	1.8	13.4	57.7*
O=C(NCCCN1CCOCC1)c1cc(Cl)ccc1[N+](=O)[O-]	1.5	-12.5	0.3	-0.8	-2.2
COc1cccc(-c2cc3nc(-c4ccccc4)cc(N4CCC5(CC4)OCCO5)n3n2)c1	7.1	36.0	0.9	4.7	63.1*
SMILES	RAM network inh	WT yeast gro inh	ABCB1 block	ABCG2 block	L major viab
Brc1ccc(/C=N/Nc2ccc3ccccc3n2)cc1	-0.8	60.0*	0.6	2.0	1.4
COc1ccc(CC(=O)Nc2ccc(C(C)=O)cc2)cc1	0.0	-1.8	-0.3	0.4	-0.7
COc1ccc(S(=O)(=O)c2cnc3ccccc3n2)cc1	6.6	-10.9	0.5	5.3	10.6
CCOCCCNC(=O)/C(C#N)=C/c1cc(C)c(O)c(C)c1	2.5	-0.6	5.2	21.7	2.9
CCc1cccc2c(C(=O)COC(=O)c3ccc([N+](=O)[O-])s3)c[nH]c12	3.2	96.2	-0.7	-8.5	100.4*
CC(C)CC1c2[nH]c3ccccc3c2CCN1C(=O)CCC(=O)N(C)C (configuration not stated)	0.1	2.9	0.5	2.0	1.3
CN1CCN(c2nc(NCCOC34CC5CC(CC(C5)C3)C4)nc(OCC(F)(F)F)n2)CC1	-1.0	83.5*	1.7	1.2	41.8
CCNC(=O)NC(=O)C(C)OC(=O)CNS(=O)(=O)c1c(Cl)cc(Br)cc1Cl (configuration not stated)	1.9	-9.8	-0.8	-2.3	-4.7
COc1ccc2c3c(cccc13)C(=O)N(O)C2=O	1.7	23.2	0.7	20.9	35.0
CCOc1ccccc1N1CCN(C(=S)NCc2ccc(Cl)cc2)CC1	6.3	77.6*	1.6	17.8	15.5
CCOc1ccccc1OCCNC1CCCC1	-0.8	-10.4	2.1	9.8	-0.6
COc1ccccc1C(=O)n1nc(-c2ccccc2)nc1NCc1ccco1	7.0	82.6*	0.9	4.6	9.2
O=C(c1cccc2ccccc12)N1CCC(N2CCN(c3ccccc3)CC2)CC1	0.8	-15.2	0.8	0.3	95.1*
O=C(Nc1ccccc1)c1ccc(N2CCN(c3ccccc3)CC2)c(S(=O)(=O)N2CCOCC2)c1	2.5	20.2	0.3	-0.4	88.9*
CC1=C(C(=O)Nc2ccccc2)C(c2ccncc2)n2nnnc2N1 (configuration not stated)	0.1	-18.4	0.5	1.6	56.8*
CCOC(=O)c1c(NC(=S)Nc2ccccc2)sc2c1CCN(CCc1ccccc1)C2	1.2	0.2	0.1	1.5	78.6*
Cc1cc(C(=O)N/N=C/c2cc(Br)ccc2OC(=O)c2ccc(Br)cc2)n[nH]1	3.0	35.0	-0.1	-0.2	98.3*
Cc1nn(-c2ccccc2)c(N)c1N=Nc1ccc2ccccc2c1	6.3	70.1*	-1.1	20.1	-1.1
CCC(=O)N1c2ccc(S(=O)(=O)CCC(=O)N3CCn4c3nc3ccccc34)cc2CC1C (configuration not stated)	5.5	-5.1	1.0	3.6	78.7*
O=S(=O)(c1ccc(Cl)cc1)N1CCC(O)(CN2CCN(Cc3ccccc3)CC2)CC1	1.4	5.2	0.2	2.8	100.0*
CCCCc1ccc(NC(=S)NCCN2CCOCC2)cc1	-0.5	11.8	1.4	2.3	-2.8
COc1cccc(NC(=S)N2CCC(N(C)CC3CCCO3)CC2)c1 (configuration not stated)	0.4	-0.1	-0.6	-4.2	94.3*
O=c1c2ccccc2c(/C=N/c2n[nH]c(CCCO)n2)c(O)n1-c1ccccc1Cl	8.5*	-18.6	0.1	1.9	-6.4
CC1CCCC(NC(=O)COC(=O)c2cccc(NS(=O)(=O)/C=C/c3ccccc3)c2)C1C (configuration not stated)	3.8	-14.1	1.0	0.8	53.3*
O=C(CCC(=O)c1cccs1)NCc1ccc(F)cc1	0.5	1.1	0.3	0.9	-7.2
O=C(N/N=C/c1ccccc1OCc1ccccc1)c1cccs1	4.3	-14.4	0.7	8.9	17.2
COC(=O)C1=C(C)N(C)C(C)=C(C(=O)OC)C1c1ccccn1	0.8	16.8	0.6	1.4	-5.3
CCOC(=O)CC(NC(=O)Cc1ccccc1)c1ccccc1Cl (configuration not stated)	3.4	-0.1	0.6	3.4	-3.2

Source: PubChem (several laboratories)
